NR2E3 ag-1: agonists of human nuclear receptor NR2E3. Q9Y5X4. GST-NR2E3/biotin-RetCOR TR-FRET, 1536-well. inhibition of corepressor binding, % at 4.78 µM. 320,000 tested, 0.12% active;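 active means percent inhibition above the cutoff of mean plus 3 SD of all tested compounds, set per screening campaign, cut at about 20% in these data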;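 further: 0% = DMSO wells and 100% = biotin wells as full block of FRET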
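System: GST-NR2E3 and biotin-RetCOR proteins; probe or stimulus: 7 nM biotin-RetCOR; doses: compound at 4.8 µM, single dose; schedule: Compound–protein incubation for 5 h at 4 °C; detection: time-resolved FRET; read-out: percent inhibition; controls: biotin wells as high control, 0.6% DMSO wells as low control; format: 1536-well plates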
CHT block: inhibits the human high affinity choline transporter. CHT-expressing cells, membrane potential dye, choline response; hits give low values. 310,000 tested, 0.86% active. B-score at 10 µM. AID 488975;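 active means B-score over 3 SD under the library average, and starting fluorescence ratio not unusually high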;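 further: choline stimulus applied at its EC90 after an EC20 pre-addition; B-score computed on integrated fluorescence ratio after choline addition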
COUP-TFII inh: NR2F2 (human) inhibition, primary screen. P24468. HEK293T NGFI-A luciferase reporter, luminescence. 370,000 tested, 0.7% active. AID 686940. inhibition, % at 8.6 µM;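 active means inhibition above a per-plate cutoff, mean inhibition of test wells between control levels plus 3 SD, cut at about 38% in these data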;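 further: cells cotransfected with COUP-TFII expression vector driving the NGFI-A reporter; 0% = median of COUP-TF2 test wells and 100% = reporter-only cells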
GalR3 antagonist: blocks the human galanin receptor 3; 360,000 tested, 0.44% active; inhibition, % at 3 µM; HEK293 GalR3-CNG cAMP membrane potential fluorescence; galR3 body fused to GalR1 C-terminus; AID 651719;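 active means inhibition above the screen-wide average plus 3 SD, cut at about 13% in these data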;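 further: forskolin and galanin both at EC90 stimulate the cells; cAMP rise reported by CNG channel membrane potential dye signal; 0% = forskolin plus galanin with DMSO and 100% = forskolin alone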
Target sequence (O60755 1-299 limits assumed): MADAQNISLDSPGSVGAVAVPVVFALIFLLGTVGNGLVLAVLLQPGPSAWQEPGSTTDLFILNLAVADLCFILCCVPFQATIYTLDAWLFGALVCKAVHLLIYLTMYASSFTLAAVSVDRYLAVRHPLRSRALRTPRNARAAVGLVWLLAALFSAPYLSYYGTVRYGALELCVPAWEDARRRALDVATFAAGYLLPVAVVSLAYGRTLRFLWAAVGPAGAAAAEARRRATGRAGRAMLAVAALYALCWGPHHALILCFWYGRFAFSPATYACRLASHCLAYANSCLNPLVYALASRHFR
NR2E3 ag-2: human photoreceptor-specific nuclear receptor agonism | Q9Y5X4 | 360,000 tested, 0.35% active | inhibition of corepressor binding, % at 3.98 µM | CHO-S Gal4-NCOR/VP16-NR2E3 two-hybrid, luciferase;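 active means inhibition above the mean of all tested compounds plus 3 SD, cut at about 70% in these data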;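 further: 0% = DMSO with NR2E3 transfected cells and 100% = cells lacking NR2E3 construct; higher means lower luciferase signal from less NR2E3 corepressor binding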
CHT PAM: allosterically activates the human high affinity choline transporter. CHT-expressing cells, membrane potential dye, choline EC20; hits give high values; LV-AA mutant CHT in HEK293 cells. B-score at 10 µM. 310,000 tested, 0.49% active;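 active means initial fluorescence not abnormally high and integrated response B-score, plate-corrected, over 3 SD above library mean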
CHT act confirm: confirmation of human choline transporter (CHT) activators. shares compounds with CHT PAM. CHT-expressing cells, membrane potential dye fluorescence (FDSS); % of choline EC20–EC90 response window; HEK293 expressing CHT LV-AA mutant; choline added at its EC20. activation, % at 10 µM. 2,500 tested, 91% active. AID 504833;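 active means primary screen active, with duplicate mean activation above negative control mean plus 3 SD, cut at about 11% in these data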
HEK293 MP dye: counter-screen for CHT activators: effect in parental HEK293 cells; shares compounds with CHT PAM; ratio readout change at 10 µM, hits read low; AID 623908; 2,500 tested, 62% active; membrane potential dye fluorescence (FDSS); measured after EC20 choline addition;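 active means duplicate-averaged ratio beyond 3 SD from buffer wells, up or down, though filed actives are nearly all decreases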
The depositor's hits bear a star. In the library only some 2.3% were active in any assay of this set; here they are far more common.

How did N#Cc1cc(Sc2ccccn2)c(Sc2ccccn2)cc1C#N do in these assays?
NR2E3 ag-1: 4; CHT block: inactive; COUP-TFII inh: -6; GalR3 antagonist: -5; NR2E3 ag-2: 17; CHT PAM: inactive

What do the screens show for `Cc1ccccc1OCC(O)CN1CCN(CCN2C(=O)c3cccc4cccc(c34)C2=O)CC1` (stereo not given)?
NR2E3 ag-1: 6; CHT block: inactive; COUP-TFII inh: -19; GalR3 antagonist: -2; NR2E3 ag-2: -6; CHT PAM: inactive

Results for CCN(CC)CCNS(=O)(=O)c1ccc2c3c(cccc13)C(=O)N2 ?
NR2E3 ag-1: 2; CHT block: inactive; COUP-TFII inh: -9; GalR3 antagonist: -2; NR2E3 ag-2: -25; CHT PAM: 7.4*; CHT act confirm: 73*; HEK293 MP dye: -74*

What do the screens show for `CCn1c2ccccc2c2cc(CNCc3ccc(OC)cc3OC)ccc21`?
NR2E3 ag-1: 1; CHT block: inactive; COUP-TFII inh: 28; GalR3 antagonist: -14; NR2E3 ag-2: -1; CHT PAM: 16*; CHT act confirm: 9; HEK293 MP dye: inactive

Results for CCOC(=O)[C@@]12CCCC3=C1N(CCC3)C(=O)[C@H]2CC(=O)N1CCN(C(=O)c2ccco2)CC1 ?
COUP-TFII inh: -13

Results for CC(=O)c1ccc(-n2cc(-c3ccc(C(C)(C)C)cc3)[n+]3c2SCCC3)cc1 ?
NR2E3 ag-1: 3; CHT block: inactive; COUP-TFII inh: 20; GalR3 antagonist: 2; NR2E3 ag-2: -5; CHT PAM: 7*; CHT act confirm: 25*; HEK293 MP dye: -45*

How did Nc1nc(N2CCN(C(=O)c3ccco3)CC2)nc2ccc(Br)cc12 do in these assays?
NR2E3 ag-1: 4; CHT block: inactive; NR2E3 ag-2: -136; CHT PAM: inactive; CHT act confirm: 20*; HEK293 MP dye: -32*

Results for COC(=O)[C@]12C[C@H](CC(=O)NCc3cccc4ccccc34)C(=O)N(CCC3=CCCCC3)C1=C[C@H](C(C)C)O[C@@H]2C1CC1 ?
COUP-TFII inh: 14

What do the screens show for `Cc1nn(C)cc1CN(C)Cc1ccc(OCC(O)CN2CCCCC2)cc1` (stereo not given)?
NR2E3 ag-1: 2; CHT block: inactive; COUP-TFII inh: 19; GalR3 antagonist: -5; NR2E3 ag-2: 11; CHT PAM: inactive

What do the screens show for `CN(C)CCNS(=O)(=O)c1ccc2c3c(cccc13)C(=O)N2`?
NR2E3 ag-1: -2; CHT block: inactive; COUP-TFII inh: -2; GalR3 antagonist: -8; NR2E3 ag-2: 1; CHT PAM: 6.5*; CHT act confirm: 74*; HEK293 MP dye: -86*

Results for COc1ccc(NS(=O)(=O)c2ccc(NC(C)=O)cc2)c(OC)c1 ?
NR2E3 ag-1: -2; CHT block: inactive; COUP-TFII inh: -14; GalR3 antagonist: -6; NR2E3 ag-2: -28; CHT PAM: inactive

Results for CCOC(=O)c1c(C)[n+](-c2ccc(C)cc2)c(CC)c2cc(OC)c(OC)cc12 ?
NR2E3 ag-1: 0; CHT block: inactive; COUP-TFII inh: 10; GalR3 antagonist: -6; NR2E3 ag-2: -41; CHT PAM: inactive; CHT act confirm: 49*; HEK293 MP dye: -35*

What do the screens show for `COc1ccc(OC)c(S(=O)(=O)N2CCC(C(=O)N3CCN(C4CCCCC4)CC3)CC2)c1`?
COUP-TFII inh: -2

How did CCn1c2ccccc2c2cc(NC(=O)c3cc4c(C)nn(-c5ccccc5)c4s3)ccc21 do in these assays?
COUP-TFII inh: -3

Source: PubChem BioAssay (several laboratories)
